From the array DNA melting data of Ke et al. (doi:10.1101/2024.01.08.574731)

Columns and labels:
[1] = folding enthalpy; higher = less favourable; fluorescence melt of hairpins on a sequencing array, two-state fit; conditions: sodium 0.088 M
How it was run: (§1)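 Library hairpins on a sequenced MiSeq flow cell carried annealed Cy3 and quencher oligos, and their Cy3 fluorescence was imaged in 50 mM Na-HEPES pH 8.0 with 25 mM NaCl, in 2.5 °C steps up to 60 °C. Signals were normalised to Cy3 before quenching and to control constructs. Melting temperature and folding enthalpy were obtained from bootstrapped two-state fits, combined by inverse-variance weighting across four replicates, and the fitted temperatures were then raised by 9.35 °C to match UV melts.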

[2] = melting temperature; fluorescence melt of hairpins on a sequencing array, two-state fit, raised by 9.35 °C to match UV melts; conditions: sodium 0.088 M
How it was run: as §1

Row | Sequence | folding enthalpy [1] [kcal/mol] | Tm [2] [°C]
1 | GCCGTGCGAAAGCGGGGC (((..((....))..))) | -34.8 | 67.3
2 | GCGCAGCGAAAGCTTCGC (((.(((....))).))) | -36.1 | 51.4
3 | GCCTCCGAAAGGACGGGC ((((((....)))..))) | -24.5 | 48.6
4 | GCGTCCGACGC ((((...)))) | -27.1 | 53.9
5 | GGTCTTCCGAAAGGAACC (((..(((....)))))) | -10.5 | 26.5
6 | GCTACCGGAAACAGTAGC (((((.(....).))))) | -34.3 | 40.6
7 | GCACGGGGAAACCCGTAC (.(((((....))))).) | -13.2 | 41.7
8 | GTCAGAGGAAACCCTGAC (((((.(....).))))) | -32.4 | 43.8
9 | GACCACCGAAAGGTAGTC (((.(((....))).))) | -31.6 | 47
10 | GGTTTGGCGAAAGCCACC (((..(((....)))))) | -8.59 | 31.9
11 | GGGTTAGGAAACTGACTC (.((.((....)).)).) | -12.3 | 27.7
12 | CGACCGGAAACGGCATCG ((((((....)))..))) | -14.8 | 30
13 | GTGAACGAAAGTTACCAC ((((((....)))..))) | -15.3 | 26
14 | GGTGCGCGAAAGCGACC (((.(((....)))))) | -15.3 | 56.7
15 | GCGAGCGAAAGCTGTCGC ((((((....)))..))) | -23.8 | 52.9
16 | GTACCCCGAAAGGGATAC (((.(((....))).))) | -19.6 | 46.1
17 | GATCGCCAGAGCGATC ((((((....)))))) | -37.6 | 68.3
18 | GCATTGCGAAAGCCAAGC ((.(.((....)).).)) | -9.84 | 28.6
19 | GATCTTTGATAAGATC ((((((....)))))) | -25.5 | 42.6
20 | GATCCCGACGGGGATC ((((((....)))))) | -27.8 | 65.8
21 | GCAGATGGAAACATCTGC (((((((....))))))) | -37.5 | 67.1
22 | GCAAATCCGAAAGGATGC (((..(((....)))))) | -17.5 | 47.8
23 | GTCGGACGAAAGTCTGAC (((.(((....))).))) | -40.9 | 61.5

Row | Sequence | folding enthalpy [1] [kcal/mol] | Tm [2] [°C]
24 | CGCGGACCACTCCGCG ((((((....)))))) | -32.7 | 64
25 | GCGAAAAGTCGC ((((....)))) | -12.1 | 41.7
26 | GCTGACGGAAACGTCGGC ((.((((....)))).)) | -48.3 | 63.3
27 | CGCGGAGCGATCCGCG ((((((....)))))) | -23.5 | 62.2
28 | GCCCATCGAAAGATCGGC (((.(((....))).))) | -33.6 | 44.5
29 | GACGCTGGAAACGGCGTC (((((.(....).))))) | -44.2 | 64.9
30 | GGGTTCACGAAAGTGCCC (((..(((....)))))) | -19.6 | 41.2
31 | GGGCACGAAAGTGTCCCC ((((((....)))..))) | -12 | 65.1
32 | GGAGTAGGAAACTACCCC ((.((((....)))).)) | -24.4 | 35.1
33 | GGCGTACCGAAAGGTGCC (((..(((....)))))) | -33.2 | 54.7
34 | GTTCAGGGAAACTTGAGC (.(((.(....).))).) | -18.4 | 30.2
35 | GCTGCGCGAAAGCCCGGC ((.(.((....)).).)) | -17.5 | 44.1
36 | GATCATAACTATGATC ((((((....)))))) | -35.8 | 48
37 | GGCGATGGAAACGTCGCC (((((.(....).))))) | -48.7 | 64.6
38 | GTGCAGCCGAAAGGCCAC (((..(((....)))))) | -12.7 | 49.1
39 | GATCATCTTGATGATC ((((((....)))))) | -43.4 | 57.2
40 | GGCGGCGAAAGCCATGCC ((((((....)))..))) | -16.5 | 59.8
41 | GGCAACGGAAACGTTACC ((.((((....)))).)) | -29.8 | 45.1
42 | GGCACAGGAAACCATGCC ((((..(....)..)))) | -16.3 | 36.1
43 | GCATAGCGAAAGCGATGC ((((.((....)).)))) | -30.9 | 66.1
44 | GGGGATGAAAATCCCC ((((((....)))))) | -33.7 | 66.2
45 | GCGTACGAAAGTAGCGC ((((((....))).))) | -31.1 | 68.8
46 | GTGGTTGGAAACAGTCAC (((..((....))..))) | -19.4 | 31.2

Row | Sequence | folding enthalpy [1] [kcal/mol] | Tm [2] [°C]
47 | GAATAGACGAAAGTCTTC (((..(((....)))))) | -11.8 | 26.1
48 | GGCACGGGAAACCACGCC (((..((....))..))) | -28.8 | 46.2
49 | GCCTACGAAAGTACGGGC ((((((....)))..))) | -27.2 | 46.3
50 | GGGAGTCGAAAGACCCCC (((.(((....))).))) | -37.3 | 59.3
51 | GTCATCGAAAGATATGAC ((((((....)))..))) | -20 | 34.6
52 | GATCACTTATGTGATC ((((((....)))))) | -37.5 | 56.7
53 | GGTCCTGGAAACGGGACC (((((.(....).))))) | -57.4 | 57.3
54 | GGCTACGAAAGTAACGCC ((((((....)))..))) | -22.8 | 46.1
55 | GGGTGAGGAAACTTGCCC (((..((....))..))) | -22.9 | 43.5
56 | GCGATCGAAAGATTCGC ((((((....))).))) | -45.1 | 53.5
57 | GGGCCAGGAAACCAGCCC ((((..(....)..)))) | -26.8 | 43.9
58 | GGTTCAGCGAAAGCTACC (((..(((....)))))) | -16 | 32.7
59 | GCAGACACGAAAGTGTGC (((..(((....)))))) | -15.3 | 46.8
60 | GAAAACCCGAAAGGGTTC (((..(((....)))))) | -8.48 | 39.8
61 | GTTGATGCGAAAGCAAAC (((..(((....)))))) | -13.8 | 37.1
62 | GCACACCGAAAGGTATGC (((.(((....))).))) | -32.8 | 50.8
63 | GCGTGGCGAAAGCAAGGC ((.(.((....)).).)) | -18.8 | 46.6
64 | GGGTCGGGAAACCAACCC ((((.((....)).)))) | -35.2 | 47.1
65 | CGGTCTCGGAAACGACCG (((..(((....)))))) | -30 | 46.7
66 | GATTACACGAAAGTGATC (((..(((....)))))) | -9.64 | 26.4
67 | GGCACCGAAAGGTGAGCC ((((((....)))..))) | -13.3 | 52.6
68 | GTTCGGGGAAACCCGAGC (.(((((....))))).) | -25.5 | 53.3
69 | GCTTGCGGAAACGCAAAC (.(((((....))))).) | -12.4 | 44.6

Row | Sequence | folding enthalpy [1] [kcal/mol] | Tm [2] [°C]
70 | GTGGTAGAAATACCAC ((((((....)))))) | -36.1 | 53.6
71 | GATCTAACAGTAGATC ((((((....)))))) | -15.6 | 36.5
72 | GTGCGCGAAAGCGATCAC ((((((....)))..))) | -13.4 | 41
73 | GCTGCTGGAAACAGCAAC (.(((((....))))).) | -12.1 | 44.3
74 | GTGAACGAAAGTTGACAC ((((((....)))..))) | -18.6 | 34.8
75 | GGTCACCCGAAAGGGACC (((..(((....)))))) | -17.7 | 48.6
76 | GTGTTTGGAAACAAACAC (((((((....))))))) | -47.9 | 59.6
77 | GCGTCGCGAAAGCTACGC ((((.((....)).)))) | -29.4 | 66.9
78 | GTCGACGAAAGTCCAGAC ((((((....)))..))) | -16.1 | 38.9
79 | GATCAACAATTGATC ((((((...)))))) | -21.6 | 33.4
80 | GCCTCGCGAAAGCGCAGC ((..(((....)))..)) | -9.54 | 39.8
81 | GGTTATCGAAAGATACC (((.(((....)))))) | -25 | 43.1
82 | GTCTGTTCGAAAGAAGAC (((..(((....)))))) | -23 | 26.4
83 | GTGGGCGGAAACGCTCAC (((.(((....))).))) | -34.3 | 59.6
84 | GTCCTCGAAAGAGAGAC ((((((....))).))) | -20.2 | 46.6
85 | GTGTTGGAAACAACAC ((((((....)))))) | -35 | 56.8
86 | GATCCAGGAATGGATC ((((((....)))))) | -40.6 | 54
87 | GATCAACCGATTGATC ((((((....)))))) | -32.6 | 41.5
88 | GGCAACGAAAGTTCAGCC ((((((....)))..))) | -24.4 | 41.1
89 | CAGATGAAAATCTG (((((....))))) | -22.9 | 44.4
90 | GTCGGTGGAAACACCAAC ((.((((....)))).)) | -18.1 | 39.4
91 | CGCGGACAGCTCCGCG ((((((....)))))) | -30.1 | 68.2
92 | GCAACCGAAAGGTTTGC ((((((....))).))) | -23.6 | 55.7
